The list is not random: actives were taken first. Their share in the collection is about 1.9%.
pCIP destab = p/CIP protein destabilization. Q05BA5. hit rate 0.01% among 290,000. F442A p/CIP-EGFP cells, EGFP fluorescence, 16 h. decrease of EGFP signal, % at 10 µM. AID 1984;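 active means EGFP signal decrease of at least 30% at 10 µM or well 3 SD below plate mean, unless failing retest; inactive means the rest, including hits failing retest or dose response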
IMP-1 inhibitor = blocks Pseudomonas aeruginosa IMP-1 metallo-beta-lactamase | AID 1556 | hit rate 0.45% among 290,000 | inhibition, % at 5.6 µM | purified IMP-1, nitrocefin hydrolysis, epi-absorbance fluorescence;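 active means inhibition above the mean plus 3 SD of all compounds in the same screening run, cut at about 4.5% in these data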
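Assay system: purified recombinant IMP-1 beta-lactamase. Input: IMP-1 0.2 nM before substrate addition. Buffer or medium: Zinc- and detergent-supplemented HEPES buffer, pH 7.1. Schedule: 25 °C, 15 min preincubation, 25 min reaction. Signal: Epi-absorbance fluorescence, 480 nm excitation, 530 nm emission. Evaluation: percent inhibition from optical density relative to buffer-blank wells.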
Fh CTSL1 inh = counter-screen for PFM18AAP inhibitors: inhibitors of F. hepatica cathepsin L1; inhibition, % at 5.96 µM; hit rate 0.49% among 300,000; recombinant F. hepatica cathepsin L1, Z-Leu-Arg-MCA fluorescence; AID 1906;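 active means inhibition above the mean of all tested compounds plus 3 SD, set per screening campaign, cut at about 17% in these data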
T cell HTS = T cell immune modulators affecting CD8 T cell-vesicle binding; 2C CD8+ T cell-vesicle binding, flow cytometry; stronger effect = lower value; response (vesicle binding), % at 7 µM; hit rate 0.068% among 330,000; AID 2052;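 active means response, share of CD8 T cells binding vesicles, and their 90th percentile fluorescence all below set limits, cut at about 80% in these data, passing the limit was not always enough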;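 further: values below 100% mean blocked vesicle binding to the CD8+ T cells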
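Test system: purified 2C TCR transgenic mouse naive CD8+ T cells. Probe or stimulus: QL9-peptide-loaded Drosophila micro-vesicles bearing Ld, ICAM-1 and B7-1. Incubation: binding step 1.5 h, 37 °C, antibody labelling 20 min, ice. Measured by: flow cytometry of vesicle-bound cells.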
UBC9 SUMO inh = blocks human SUMOylation mediated by UBC9; P63279; HTRF SUMOylation assay, SAE1/SAE2 + UBC9, in vitro; inhibition, % at 35 µM; hit rate 0.36% among 290,000; in the data active means inhibition above about 50%, passing the limit was not always enough
Target sequence (P63279 whole entry, looked up): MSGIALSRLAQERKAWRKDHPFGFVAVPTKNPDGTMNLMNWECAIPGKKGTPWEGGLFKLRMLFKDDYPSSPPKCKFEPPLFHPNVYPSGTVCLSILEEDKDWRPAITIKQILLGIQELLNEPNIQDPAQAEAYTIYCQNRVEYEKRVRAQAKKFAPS
VIM-2 inhibitor = blocks Pseudomonas aeruginosa VIM-2 metallo-beta-lactamase; purified VIM-2, nitrocefin hydrolysis, epi-absorbance fluorescence; inhibition, % at 5.6 µM; hit rate 0.89% among 290,000; AID 1527;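 active means inhibition above the mean of all tested compounds plus 3 SD, cutoff set per screening run, cut at about 7.5% in these data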;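 further: red hydrolysis product quenches plate fluorescence so inhibitors raise well fluorescence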
Numbers stand for hits; . = inactive; ? = inconclusive; / = no result given.

SMILES | pCIP destab | IMP-1 inhibitor | Fh CTSL1 inh | T cell HTS | UBC9 SUMO inh | VIM-2 inhibitor
CC(=O)c1ccc(NC(=S)NCCc2cccc(Cl)c2)cc1 | . | . | . | . | . | .
O=C1C(Cl)=C(N2CCOCC2)C(=O)N1c1cccc(C(F)(F)F)c1 | . | . | 23.2 | . | . | .
COc1ccc(C(=O)Nc2ccccc2C(=O)NCCN2CCOCC2)cc1 | . | . | 23.0 | . | . | .
COC(=O)c1ccc(COc2ccc(-c3nnn(CC(N)=O)n3)cc2)cc1 | . | . | . | 0.0 | . | .
CN(C)/C=C1/Sc2ccccc2C1=O | . | . | . | . | . | .
CCCCn1c(-c2ccc([N+](=O)[O-])cc2)n[nH]c1=S | . | . | . | . | . | 13
COc1cccc(CNC(=O)CN2C(=O)COc3ccc(S(=O)(=O)N4CCC(C)CC4)cc32)c1 | . | . | . | . | / | .
CC1=C(C(=O)Nc2ccccc2)C(c2ccc(C)o2)n2c(s/c(=C\c3ccco3)c2=O)=N1 (stereo not given) | . | . | / | / | 71.8 | .
COc1ccc(C(=O)NCCN2CCCC2)cc1OC | . | . | . | . | . | .
O=C(c1ccco1)N1CCN(Cc2cc(=O)c(OCc3ccc(F)cc3)co2)CC1 | / | / | . | . | / | /
Cc1ccc(C(=O)N/C(=C/c2ccco2)C(=O)OCN2C(=O)c3ccccc3C2=O)cc1 | . | . | 43.0 | . | . | .
CCc1cc(=O)[nH]c(SCC(=O)N2CCC(Cc3ccccc3)CC2)n1 | / | / | . | . | / | /
C=CCC1(CC=C)CCCN1C(=O)C1CCC(=O)N(CCc2ccc(OC)cc2)C1 (stereo not given) | . | . | . | . | . | .
CC(C)C(NC(=O)c1ccco1)C(=O)NCC(c1ccco1)N(C)C (stereo not given) | . | . | 63.1 | . | . | .
O=C(COc1ccccc1[N+](=O)[O-])N(Cc1ccco1)C1CCS(=O)(=O)C1 (stereo not given) | . | . | 25 | . | . | .
CCOC(=O)c1cnc(-n2cc(C)cn2)nc1NCc1ccc2c(c1)OCO2 | . | . | . | . | . | 8.1
O=c1nc2c(O)cccn2c2c1c(=O)[nH]c1ccccc12 | . | 8.3 | / | / | . | .
O=C(C1CC(=O)N(c2ccc3c(c2)OCCO3)C1)N1CCN(c2cccc(C(F)(F)F)c2)CC1 (stereo not given) | / | / | . | . | / | /
CCC(C)[C@H](N)c1nnc(SCC(=O)Nc2ccc(C)cc2C)o1 (stereo not given in full) | . | . | 31.7 | . | . | .
COCCn1c(-c2ccc(Br)cc2)csc1=Nc1cccnc1 | . | . | . | . | . | .
O=C(CC(C(=O)O)c1cccc(Cl)c1)c1ccccc1 (stereo not given) | . | . | . | . | . | 10.6
CCc1cc(CNC(=O)c2ccc(OC3CCN(CCc4ccccc4)CC3)cc2)on1 | . | 13 | . | . | . | .
OCc1nnc2c3ccccc3c(-c3ccccc3)nn12 | . | . | . | . | . | 11
COc1ccc2[nH]c3c(=O)n(CCCC(=O)NC4CCCCC4C)c(=S)[nH]c3c2c1 (stereo not given) | . | . | . | . | 58.4 | .
CC(=O)Nc1ccc(N2CCc3c(C)c(C#N)c4nc5ccccc5n4c32)cc1 | . | . | . | . | . | .
SMILES | pCIP destab | IMP-1 inhibitor | Fh CTSL1 inh | T cell HTS | UBC9 SUMO inh | VIM-2 inhibitor
CCCCC(=O)NC(=S)Nc1ccccc1C(=O)Nc1ccccc1 | . | 12.6 | . | . | . | .
COc1ccc2oc(=O)c(C(=O)NCc3ccco3)cc2c1 | . | . | . | . | 51.8 | .
Cc1nc2ccccc2c(=O)n1/N=C/c1ccncc1 | . | . | 18 | . | . | .
Cc1ccc(NC(=O)Cn2nnc(C(=O)NCCc3ccccc3)c2N)c(C)c1 | . | . | . | . | . | .
Cn1c(SCC(=O)NCC2CCCO2)nnc1-c1c[nH]c2ccccc12 (stereo not given) | . | . | . | . | . | .
Cc1cc(/C=C2/C(=O)NN(c3ccccc3)C2=O)c(C)n1-c1ccc(O)cc1 | . | . | . | . | . | .
CCC(C)[C@@H](N)C(=O)N/N=C/c1ccc2ncccc2c1 (stereo not given in full) | . | . | . | . | . | 7.8
c1ccc(-c2nn3cnnc3c3ccccc23)cc1 | . | . | . | . | . | 11
CCOC(=O)c1c(C)n(C)c2ccc(OCC(O)CN3CCC(C)CC3)cc12 (stereo not given) | . | . | . | . | . | 7.9
Cc1cc(C)nc(N2C(=O)CC(C(C)c3ccccc3)C2=O)n1 (stereo not given) | . | 9.3 | . | . | . | .
CN(C)S(=O)(=O)c1cccc(NC(=S)Nc2cccc3cnccc23)c1 | . | . | / | / | 99.4 | 11.9
O=C(Cc1ccc([N+](=O)[O-])cc1)Nc1ccc2c(c1)CCC2 | . | . | . | . | . | .
CCn1c(SCC(=O)N2CCCC2)nc2c1c(=O)n(C)c(=O)n2C | . | . | . | . | . | .
NC(=S)N/N=C/c1ccc(-c2ccc(Cl)c(Cl)c2)o1 | . | . | 22.9 | . | . | .
O=C(NCCCN1CCN(c2cccc(Cl)c2)CC1)C1CCC(=O)N1Cc1ccccc1Cl (stereo not given) | . | 6.5 | / | / | . | .
CN(CCC#N)c1ccc(/C=C(\C#N)c2ccccn2)cc1 | . | 25.1 | . | . | ? | .
O=C(CNC(=O)c1ccco1)OCC(=O)c1ccc(Cl)cc1Cl | . | . | . | . | . | .
CN(c1ncc(C(F)(F)F)cc1Cl)N1C(=O)c2cccc([N+](=O)[O-])c2C1=O | . | 37 | . | . | . | .
Cc1cccn2c(=O)c3cc(C(=O)NCCc4ccccc4)sc3nc12 | . | . | . | . | . | .
CC1CCN(C(=O)C2CCN(S(=O)(=O)c3ccc(-n4cnnn4)cc3)CC2)CC1 | . | . | . | . | . | .
O=S(=O)(c1ccccc1)c1nc(NCc2cccnc2)sc1Cl | . | . | . | . | . | .
CCCCCCC#Cc1cncc(C(=O)NNC(=O)Nc2cc(Cl)cc(Cl)c2)c1 | . | . | . | . | 62 | .
O=c1c(Cl)c(O)c2cccc3c4ccccc4n1c23 | . | . | . | . | . | 9.4
COc1ccc(C(=O)N[C@H](C(=O)NCc2ccco2)C(C)C)cc1 | . | . | 18.5 | . | . | .
CCCOC(=O)/C(=C\C=C\c1ccco1)NC(=O)c1ccccc1 | . | . | 26.2 | . | . | .
CCN(CC)C(=O)CSc1nnc([C@@H](N)Cc2ccccc2)o1 | . | / | 44.2 | . | . | /
CC(Oc1ccccc1Cl)C(=O)Nc1ccc(S(=O)(=O)Nc2nccs2)cc1 (stereo not given) | / | / | . | . | / | /

Compound activity (PubChem BioAssay)
